Laboratory results: ChEMBL document CHEMBL1128379, “Synthesis, characterization, and antimalarial activity of the glucuronides of the hydroxylated metabolites of arteether” (J Med Chem, 1995)
Values after ≈ are worked out from the molar mass of the structure shown.

Tests used:
Plasmodium falciparum = assay: In vitro antimalarial activity against Plasmodium falciparum FCR3; type: functional, organism-based
Method in brief: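 P. falciparum FCR-3 kept in candle jars in RPMI 1640 with 10% human serum, sorbitol-synchronized for at least three cycles. Serially diluted compounds plus ring-stage parasitized cells (0.5-1% parasitemia, 5-10% hematocrit), 37 °C for 24 h, then 2 μCi [3H]hypoxanthine added and incubated 24 h more. Cells harvested, scintillation counted, drug-free parasitized controls run alongside.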

[1] = Partition coefficient (logP); type: physicochemical; conditions: octanol/water
Method in brief: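 log P estimated from C-18 HPLC retention index. Retention times taken on thermospray LC/MS, isocratic 50% (v/v) methanol in water with 0.1 M ammonium acetate at 1 mL/min, positive ion, filament on, vaporizer tip 7 °C below take-off temperature, block 184 °C.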

Row | logP [1] | Compound | IC50 (Plasmodium falciparum) [µg/mL] | logP ([1]; read-out: logP)
1 | – | CCO[C@H]1O[C@@H]2O[C@@]3(C)CC[C@H]4[C@H](CO[C@H]5O[C@@H](C(=O)O)[C@H](O)[C@@H](O)[C@@H]5O)CC[C@@H]([C@H]1C)[C@@]24OO3 | 6 (≈ 11.9 µM) | 1.05
2 | – | CCO[C@H]1O[C@@H]2O[C@@]3(C)CC[C@H]4[C@H](C)[C@@H](O)C[C@@H]([C@H]1C)[C@@]24OO3 | – | 1.93
3 | 2.45 | C[C@H]1[C@@H](O)O[C@@H]2O[C@@]3(C)CC[C@H]4[C@H](C)CC[C@@H]1[C@@]24OO3 [ARTENIMOL] | 0.0107 (≈ 0.0376 µM) | –
4 | – | C[C@H]1[C@H](O[C@@H]2O[C@H](C(=O)O)C(O)[C@H](O)C2O)O[C@@H]2O[C@H]3CC[C@H]4[C@H](C)CC[C@@H]1[C@@]24OO3 (stereo partly drawn) | 6 (≈ 13.4 µM) | 1.08
5 | – | CCO[C@H]1O[C@@H]2O[C@@]3(C)CC[C@H]4[C@H](C)CC[C@@H]([C@H]1C)[C@@]24OO3 [ARTEMOTIL] | 0.0013 (≈ 0.00416 µM) | 3.89
6 | – | CCO[C@H]1O[C@@H]2O[C@@]3(C)CC[C@H]4[C@H](CO)CC[C@@H]([C@H]1C)[C@@]24OO3 | – | 2.08
7 | – | CCO[C@H]1O[C@@H]2O[C@@]3(C)CC[C@H]4[C@H](C)[C@H](O[C@H]5O[C@@H](C(=O)O)[C@H](O)[C@@H](O)[C@@H]5O)C[C@@H]([C@H]1C)[C@@]24OO3 | 6.56 (≈ 13 µM) | 0.93
8 | – | CCO[C@H]1O[C@@H]2O[C@@]3(C)CC[C@H]4[C@H](C)[C@@H](O[C@H]5O[C@@H](C(=O)O)[C@H](O)[C@@H](O)[C@@H]5O)C[C@@H]([C@H]1C)[C@@]24OO3 | 0.0893 (≈ 0.177 µM) | 0.61
9 | – | C[C@H]1[C@@H](O[C@@H]2O[C@H](C(=O)O)C(O)[C@H](O)C2O)O[C@@H]2O[C@H]3CC[C@H]4[C@H](C)CC[C@@H]1[C@@]24OO3 (stereo partly drawn) | 0.255 (≈ 0.571 µM) | 1.8
10 | – | CCO[C@H]1O[C@@H]2O[C@@]3(C)C[C@H](O)[C@H]4[C@H](C)CC[C@@H]([C@H]1C)[C@@]24OO3 | – | 2.7
11 | – | CCO[C@H]1O[C@@H]2O[C@@]3(C)CC[C@H]4[C@H](C)[C@H](O)C[C@@H]([C@H]1C)[C@@]24OO3 | – | 2.14
